# Rows were chosen to be rich in hits. Some 3.8% of all compounds tested hit in one or more screens of this group.
# MC4R antag cAMP – MC4R antagonists of cAMP signaling, primary screen, cell-based, TR-FRET, antagonist arm of biased-ligand search. Melanocortin receptor 4 (Homo sapiens), P32245. MC4R-expressing cells, MTII-stimulated cAMP, LANCE TR-FRET. inhibition, % at 6.5 µM. 0.48% of 360,000 active;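 active = inhibition above its plate's cutoff, the mean of tested wells on that plate plus 3 SD, cut at about 29% in these data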;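 note: 0% = Melanotan II alone and 100% = Melanotan II plus saturating MCL0020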
# Target sequence (P32245 whole entry, looked up): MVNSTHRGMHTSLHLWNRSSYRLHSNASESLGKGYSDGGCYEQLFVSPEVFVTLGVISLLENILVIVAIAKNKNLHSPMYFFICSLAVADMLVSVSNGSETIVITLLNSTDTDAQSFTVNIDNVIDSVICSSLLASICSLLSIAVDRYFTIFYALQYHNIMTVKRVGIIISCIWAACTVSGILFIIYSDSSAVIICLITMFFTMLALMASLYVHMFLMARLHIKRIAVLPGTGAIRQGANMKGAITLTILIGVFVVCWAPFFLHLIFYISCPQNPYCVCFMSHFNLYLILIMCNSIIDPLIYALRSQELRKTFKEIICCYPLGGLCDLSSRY
#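 Test system: U2OS cells stably expressing human melanocortin 4 receptor (MC4R); also added: Melanotan II challenge; compound: 6.5 µM single dose; timing: 30-min compound preincubation, 1-h Melanotan II challenge, 1-h detection, room temperature; signal: Eu-cAMP/anti-cAMP TR-FRET, emission 671 nm; repeats: one well per compound, no replicates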
# Beta apoptosis – inhibitors of cytokine-induced beta cell apoptosis, primary screen, luminescence; INS-1E cytokine-induced death, ATP luminescence, 48 h; percent of positive-control rescue, neutral wells zero; protection from apoptosis, % (test concentration not listed); 0.8% of 300,000 active; AID 435005, 2010;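 active = Every replicate reaches about 75%, or at least half do and their mean reaches it too, limit read from the data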;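 note: 0% = cytokine-treated negative control wells and 100% = positive control rescue; higher means more ATP so stronger rescue from cytokine killing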
# MC4R ag barr – MC4R agonists recruiting beta-arrestin, primary screen, cell-based, luminescence, agonist arm of biased-ligand search; Melanocortin receptor 4 (Homo sapiens), P32245; U2OS MC4R beta-arrestin complementation; percent of melanotan II response, DMSO zero; activation, % at 8.9 µM; 0.98% of 360,000 active; AID 540308, 2011;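 active = activation above a per-plate cutoff, the mean activation of sample wells on that plate plus 3 SD, cut at about 8% in these data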
# CSC inhib – cancer stem cell viability inhibitors, primary screen, luminescence. cancer stem cell-like cells viability. inhibition, % at 7.5 µM. 1.1% of 300,000 active; in the data active = inhibition above about 75%; tested in HMLE shEcad cells
# TMEM16A act – TMEM16A chloride channel activators or potentiators, primary screen, cell-based, HTS | HEK293 TMEM16A/YFP-H148Q/I152L, iodide quench fluorescence; stronger effect = lower value | B-score at 10 µM | AID 623877, 2012 | 0.3% of 340,000 active;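 active = fluorescence-ratio B-score plate-corrected deviation score at least 3 library SD below zero, with starting fluorescence score within 5 deviations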;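 note: channel opened by trigger with iodide after compound preincubation; score built on the fluorescence ratio of max minus min over baseline; more negative score means more quench and so TMEM16A activation or potentiation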
# ANO1 block – TMEM16A chloride channel inhibitors, primary screen, cell-based, HTS; Anoctamin-1 (Mus musculus), Q8BHY3; HEK293 TMEM16A/YFP iodide influx fluorescence, ionomycin; normalized B-score (activity score, 25-100; higher = stronger inhibition) at 10 µM; 1.2% of 310,000 active;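 active = ratio plate-corrected score three or more library SD toward inhibition, starting fluorescence score within five deviations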;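 note: score derived from kinetic fluorescence span divided by baseline fluorescence per well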
# TMEM16A reconf – TMEM16A chloride channel inhibitors, confirmation, cell-based, re-confirmation; inhibition, % at 10 µM; shares compounds with ANO1 block; 39% of 2,300 active; HEK293 TMEM16A/YFP-H148Q, iodide quench fluorescence; ionomycin added to raise cell calcium; AID 652189, 2013;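 active = mean duplicate percent inhibition, scaled so buffer wells are 0 and the reference blocker 100, over three buffer SD above buffer mean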
# TMEM16A Ca cntr – calcium mobilization in TMEM16A/YFP HEK293 cells, confirmation, counter-screen for TMEM16A inhibitor project | shares compounds with ANO1 block | Fluo4 calcium mobilization | calcium response (% of ionomycin), % at 10 µM | 2% of 2,300 active | AID 652231, 2013;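 active = duplicate-averaged calcium signal over 20% of the ionomycin maximum, relative to buffer baseline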;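 note: each well's signal is peak minus trough fluorescence divided by its pre-addition baseline; 0% = buffer wells and 100% = ionomycin wells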
# YFP-HEK293 quench – iodide YFP quench changes in parental YFP-HEK293, counter-screen for TMEM16A inhibitor project, cell-based. shares compounds with ANO1 block. ionomycin. YFP ratio F(max-min)/F0 at 10 µM. 2,300 tested, under 10 active;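 active = yellow fluorescent protein signal ratio exceeding the buffer control mean by over 5 SD of those controls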;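 note: ratio is mean of duplicate wells from kinetic YFP trace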
# ClC-1 rat inh – ClC-1 chloride channel inhibition, selectivity assay for TMEM16A inhibitor project, cell-based, voltage-dependent ClC-1 | shares compounds with ANO1 block | CHO ClC-1-YFP, iodide influx fluorescence quench; iodide control reads 0, buffer control 100 | ratio percent, % at 10 µM | 2,300 tested, under 10 active;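 active = duplicate-mean ratio percent above the mean of iodide-only control wells, which defines zero, plus 5 of their SD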;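 note: higher percent means stronger block of ClC-1 iodide influx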
# Active calls of the source: *; i = inactive; ? = inconclusive; nt = not tested or not shown.
SMILES,MC4R antag cAMP,Beta apoptosis,MC4R ag barr,CSC inhib,TMEM16A act,ANO1 block,TMEM16A reconf,TMEM16A Ca cntr,YFP-HEK293 quench,ClC-1 rat inh
Fc1ccc2[nH]c3c(NCc4ccccc4)ncnc3c2c1,20,59,-3,45,i,100*,66%*,i,-1,-26
CC(C)(C)c1ccc(NC(=O)COc2ccc(-n3ccnc3)cc2)cc1,11,2,1,51,i,100*,44%*,i,-0.99,-10
CCS(=O)(=O)Nc1cccc(C2=NN(S(=O)(=O)c3ccccc3)C(c3cccs3)C2)c1 (centres undefined),2,3,0,-7,i,i,i,i,-0.86,-20
O=C(c1ccco1)N1N=C(c2ccccc2O)CC1c1cccs1 (centres undefined),14,nt,-2,nt,nt,nt,nt,nt,nt,nt
Cc1ccc(C(=O)CSc2nc(C(C)C)nc3ccccc23)cc1,21,-1,-1,50,i,100*,i,i,-0.97,-13
Cc1nnsc1C(=O)NC1CCCc2c1cnn2-c1ccc(C(C)(C)C)cc1 (centres undefined),6,75*,-3,31,i,25*,20%*,i,-1.2,-14
COc1ccc(NC(=O)Nc2c(C)n(-c3ccccc3)c(=O)n2C)cc1OC,2,-2,-1,nt,i,i,nt,nt,nt,nt
O=C(Nc1ccccc1C(=O)Nc1nnc(C(F)(F)F)s1)c1ccccc1Cl,11,112*,-2,95*,i,100*,33%*,i,-1.2,-12
CCCS(=O)(=O)NC(=O)C1(C)CCN(C(=O)C2(c3ccc(Cl)cc3)CCCC2)C1 (centres undefined),10,nt,0,nt,nt,nt,nt,nt,nt,nt
O=C(CC(Cc1ccccc1)c1ccco1)NC1CCCCC1 (centres undefined),6,-3,2,-13,i,i,i,i,-1.2,0
O=C(CCC(=O)c1cccs1)NNC(=O)c1ccc(Cl)cc1,3,6,-2,-9,i,nt,nt,nt,nt,nt
COc1ccc(C2CC(c3cccs3)=Nc3ccccc3S2)cc1 (centres undefined),-1,1,-1,-6,i,i,nt,nt,nt,nt
CSc1nnc(-c2cc(Br)ccc2N=Cc2c(C)[nH]n(-c3ccccc3)c2=O)c(=O)[nH]1,8,2,-1,1,i,i,nt,nt,nt,nt
Cc1nc2ccccn2c1-c1csc(NCc2ccco2)n1,-1,nt,-2,-15,i,25*,i,i,-0.96,-8
O=C(CNc1cccc(S(=O)(=O)N2CCCC2)c1)Nc1cccc(Br)c1,1,4,-1,-6,i,25*,16%*,i,-0.97,-18
C=CC[C@@H](CC(=O)N[C@H](CO)Cc1ccccc1)C(=O)NC[C@H](OC(=O)[C@@H](CC=C)Cc1ccc(F)cc1)c1ccccc1,15,-6,-1,-6,i,nt,nt,nt,nt,nt
Cn1ncc2c(N3CCN(c4ccc(Cl)c(Cl)c4)CC3)ncnc21,13,?,-2,66,i,25*,i,i,-1.1,-16
Nn1c(-c2cccs2)nc2sc3c(c2c1=O)CCCC3,1,6,-2,9,i,25*,30%*,i,-0.99,-18
Cc1cccc(/N=C/c2sc3ccccc3c2O)n1,-12,-9,0,13,i,i,i,i,-1.3,-8
O=C(CSc1nc2ccccc2c(=O)[nH]1)N1CCCCCC1,13,-2,-1,nt,i,i,nt,nt,nt,nt
COc1ccc(NC(=O)N(C)C[C@H]2OCCCC[C@H](C)Oc3ccc(NS(=O)(=O)c4cn(C)cn4)cc3C(=O)N([C@H](C)CO)C[C@@H]2C)cc1,14,nt,2,nt,nt,nt,nt,nt,nt,nt
CCCCNC(NCCCC)=C(S(=O)(=O)CC)S(=O)(=O)CC,7,nt,-2,-9,i,25*,i,i,-1.1,-4
FC(F)(F)c1nc(N2CCCC2)ncc1-c1nnnn1-c1ccc(Cl)cc1,-1,33,3,19,i,25*,i,i,-1.1,-20
Cc1ccc(C)c(NC(=O)CSc2nnc(-c3ccncc3)o2)c1,14,-2,-1,-21,i,i,nt,nt,nt,nt
COc1ccccc1OCC(=O)NNc1c2ccccc2nc2ccccc12,1,8,-2,1,i,25*,17%*,i,-1,-4
SMILES,MC4R antag cAMP,Beta apoptosis,MC4R ag barr,CSC inhib,TMEM16A act,ANO1 block,TMEM16A reconf,TMEM16A Ca cntr,YFP-HEK293 quench,ClC-1 rat inh
CCCCc1ccc(N/C(N)=N/c2nc(C)cc(C)n2)cc1,7,124*,4,44,-5.6*,100*,62%*,43%*,-1,-20
CCc1cc(=S)n2c([nH]c3ccccc32)c1C#N,3,-3,-1,nt,i,100*,26%*,i,-0.88,-22
CN1CCN(/C=N/c2c(C#N)cnn2Cc2ccccc2)CC1,-3,-5,-2,-13,i,25*,i,i,-1,-4
c1ccc(Cn2nnc3c(NCC4CCCO4)nc(C4CC4)nc32)cc1 (centres undefined),-1,4,-1,-7,i,i,nt,nt,nt,nt
Oc1ccc(CN2CCCCC2)c2cccnc12,-7,5,-1,23,i,i,nt,nt,nt,nt
Cn1c(=O)c2c(ncn2CC(=O)OCC(=O)Nc2ccc(F)cc2F)n(C)c1=O,9,nt,-1,nt,i,nt,nt,nt,nt,nt
C=CCn1c(SCC(=O)OCC)nc2cc(C(=O)NCc3ccco3)ccc2c1=O,-5,2,-1,-12,i,i,nt,nt,nt,nt
O=C(CNC(=O)c1cccs1)OCc1c(F)cccc1Cl,0,-6,0,-1,i,i,nt,nt,nt,nt
